Assay results from ChEMBL document CHEMBL1649269, “In vitro activities of three new dihydrofolate reductase inhibitors against clinical isolates of gram-positive bacteria” (2009).
Values after ≈ are worked out from the molar mass of the structure shown.

What was measured:
[1] = Antimicrobial activity against Group G Streptococcus assessed as susceptible isolates by agar dilution method; type: functional, Streptococcus sp. 'group G'
In short: (§1)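 Clinical isolates of beta-hemolytic streptococci, S. mitis and S. pneumoniae were tested by CLSI methodology, with Mueller-Hinton medium supplemented with 5% lysed horse blood. S. aureus ATCC 29213 and S. pneumoniae ATCC 49619 served as control strains. The percentage of susceptible isolates was derived from CLSI breakpoints.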

Listeria monocytogenes [2] = experiment: Antimicrobial activity against Listeria monocytogenes assessed as susceptible isolates by agar dilution method; type: functional
In short: (§2)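 CLSI agar dilution MIC testing of clinical isolates of staphylococci and Listeria. S. aureus ATCC 29213 and S. pneumoniae ATCC 49619 served as control strains. The percentage of susceptible isolates was calculated from CLSI breakpoints.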

Streptococcus pneumoniae [3] = experiment: Antimicrobial activity against Streptococcus pneumoniae by agar dilution method; type: functional; in short: as §1
Streptococcus mitis [4] = experiment: Antimicrobial activity against Streptococcus mitis assessed as susceptible isolates by agar dilution method; type: functional; settings: in the assay text read “broth dilution method” for “agar dilution method”; in short: as §1
Listeria monocytogenes [5] = experiment: Antimicrobial activity against Listeria monocytogenes by agar dilution method; type: functional; in short: as §2
Corynebacterium sp. [6] = experiment: Antimicrobial activity against Corynebacterium spp. by agar dilution method; type: functional
Staphylococcus aureus [7] = experiment: Antimicrobial activity against Heterovancomycin-resistant Staphylococcus aureus by agar dilution method; type: functional
In short: (§3)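 Clinical S. aureus isolates classed as hVISA or VISA by population analysis profiling. MICs by CLSI agar dilution, with S. aureus ATCC 29213 as control strain.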

[8] = tested on: Streptococcus sp. 'group A'; experiment: Antimicrobial activity against Group A Streptococcus assessed as susceptible isolates by agar dilution method; type: functional; in short: as §1
[9] = tested on: Streptococcus sp. 'group A'; experiment: Antimicrobial activity against Group A Streptococcus by agar dilution method; type: functional; in short: as §1
[10] = Antimicrobial activity against Group C Streptococcus by agar dilution method; type: functional; settings: Streptococcus sp. 'group C'; in short: as §1
[11] = Antimicrobial activity against Group G Streptococcus by agar dilution method; type: functional; settings: Streptococcus sp. 'group G'; in short: as §1
Staphylococcus aureus [12] = experiment: Antimicrobial activity against vancomycin-resistant Staphylococcus aureus by agar dilution method; type: functional; in short: as §3
[13] = tested on: Streptococcus sp. 'group B'; experiment: Antimicrobial activity against Group B Streptococcus by agar dilution method; type: functional; in short: as §1
Streptococcus mitis [14] = experiment: Antimicrobial activity against Streptococcus mitis by broth dilution method
Staphylococcus [15] = experiment: Antimicrobial activity against Coagulase-negative Staphylococcus assessed as susceptible isolates by agar dilution method; type: functional; in short: as §2
[16] = Antimicrobial activity against Group C Streptococcus assessed as susceptible isolates by agar dilution method; type: functional, Streptococcus sp. 'group C'; in short: as §1
Staphylococcus aureus [17] = experiment: Antimicrobial activity against methicillin-resistant Staphylococcus aureus by agar dilution method; type: functional
In short: (§4)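 MICs against clinical MRSA or MSSA isolates by CLSI agar dilution, with S. aureus ATCC 29213 as control strain. Percentage of susceptible isolates was calculated from the MICs using CLSI breakpoints.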

Streptococcus pneumoniae [18] = experiment: Antimicrobial activity against Streptococcus pneumoniae assessed as susceptible isolates by agar dilution method; type: functional; in short: as §1
Staphylococcus [19] = experiment: Antimicrobial activity against Coagulase-negative Staphylococcus by agar dilution method; type: functional; in short: as §2
Staphylococcus aureus [20] = experiment: Antimicrobial activity against methicillin-sensitive Staphylococcus aureus by agar dilution method; type: functional; in short: as §4
[21] = tested on: Streptococcus sp. 'group B'; experiment: Antimicrobial activity against Group B Streptococcus assessed as susceptible isolates by agar dilution method; type: functional; in short: as §1
Staphylococcus aureus [22] = experiment: Antimicrobial activity against methicillin-sensitive Staphylococcus aureus assessed as susceptible isolates by agar dilution method; type: functional; in short: as §4
Corynebacterium sp. [23] = experiment: Antimicrobial activity against Corynebacterium spp. assessed as susceptible isolates by agar dilution method; type: functional
Staphylococcus aureus [24] = experiment: Antimicrobial activity against Heterovancomycin-resistant Staphylococcus aureus assessed as susceptible isolates by agar dilution method; type: functional
Staphylococcus aureus [25] = experiment: Antimicrobial activity against vancomycin-resistant Staphylococcus aureus assessed as susceptible isolates by agar dilution method; type: functional

Compound: COc1ncc(C2c3ccccc3C=NN2C(=O)/C=C/c2cc(Cc3cnc(N)nc3N)cc(OC)c2OC)cn1 (configuration not stated)
- Activity [1]: 100%
- Activity (Listeria monocytogenes [2]): 100%
- MIC50 (Streptococcus pneumoniae [3]): 0.06 µg/mL (≈ 0.109 µM)
- MIC90 (Streptococcus pneumoniae [3]): 0.12 µg/mL (≈ 0.217 µM)
- Activity (Streptococcus mitis [4]): 100%
- MIC (Listeria monocytogenes [5]): 0.015 µg/mL (≈ 0.0271 µM)
- MIC50 (Listeria monocytogenes [5]): 0.015 µg/mL (≈ 0.0271 µM)
- MIC90 (Listeria monocytogenes [5]): 0.015 µg/mL (≈ 0.0271 µM)
- MIC50 (Corynebacterium sp. [6]): 0.06 µg/mL (≈ 0.109 µM)
- MIC90 (Corynebacterium sp. [6]): 4 µg/mL (≈ 7.24 µM)
- MIC50 (Staphylococcus aureus [7]): 0.03 µg/mL (≈ 0.0543 µM)
- MIC90 (Staphylococcus aureus [7]): 0.06 µg/mL (≈ 0.109 µM)
- Activity [8]: 100%
- MIC50 [9]: 0.06 µg/mL (≈ 0.109 µM)
- MIC90 [9]: 0.06 µg/mL (≈ 0.109 µM)
- MIC50 [10]: 0.015 µg/mL (≈ 0.0271 µM)
- MIC90 [10]: 0.06 µg/mL (≈ 0.109 µM)
- MIC50 [11]: 0.03 µg/mL (≈ 0.0543 µM)
- MIC90 [11]: 0.06 µg/mL (≈ 0.109 µM)
- MIC50 (Staphylococcus aureus [12]): 0.03 µg/mL (≈ 0.0543 µM)
- MIC90 (Staphylococcus aureus [12]): 0.25 µg/mL (≈ 0.452 µM)
- MIC50 [13]: 0.03 µg/mL (≈ 0.0543 µM)
- MIC90 [13]: 0.06 µg/mL (≈ 0.109 µM)
- MIC (Streptococcus mitis [14]): < 0.008 µg/mL
- MIC50 (Streptococcus mitis [14]): < 0.008 µg/mL
- Activity (Staphylococcus [15]): 86%
- Activity [16]: 100%
- MIC (Staphylococcus aureus [17]): 0.015 µg/mL (≈ 0.0271 µM)
- MIC50 (Staphylococcus aureus [17]): 0.015 µg/mL (≈ 0.0271 µM)
- MIC90 (Staphylococcus aureus [17]): 0.06 µg/mL (≈ 0.109 µM)
- Activity (Streptococcus pneumoniae [18]): 100%
- MIC50 (Staphylococcus [19]): 0.06 µg/mL (≈ 0.109 µM)
- MIC90 (Staphylococcus [19]): 8 µg/mL (≈ 14.5 µM)
- MIC50 (Staphylococcus aureus [20]): 0.03 µg/mL (≈ 0.0543 µM)
- MIC90 (Staphylococcus aureus [20]): 0.03 µg/mL (≈ 0.0543 µM)
- Activity [21]: 100%
- Activity (Staphylococcus aureus [22]): 100%
- Activity (Corynebacterium sp. [23]): 83%

Compound: CCCCCCCCCC(=O)N[C@@H](Cc1c[nH]c2ccccc12)C(=O)N[C@H](CC(N)=O)C(=O)N[C@@H](CC(=O)O)C(=O)N[C@@H]1C(=O)NCC(=O)N[C@@H](CCCN)C(=O)N[C@@H](CC(=O)O)C(=O)N[C@H](C)C(=O)N[C@@H](CC(=O)O)C(=O)NCC(=O)N[C@H](CO)C(=O)N[C@@H]([C@H](C)CC(=O)O)C(=O)N[C@@H](CC(=O)c2ccccc2N)C(=O)O[C@@H]1C
- Activity [1]: 100%
- MIC50 (Streptococcus pneumoniae [3]): 0.06 µg/mL (≈ 0.037 µM)
- MIC90 (Streptococcus pneumoniae [3]): 0.12 µg/mL (≈ 0.074 µM)
- MIC50 (Listeria monocytogenes [5]): 1 µg/mL (≈ 0.617 µM)
- MIC90 (Listeria monocytogenes [5]): 2 µg/mL (≈ 1.23 µM)
- MIC50 (Corynebacterium sp. [6]): 0.06 µg/mL (≈ 0.037 µM)
- MIC90 (Corynebacterium sp. [6]): 0.12 µg/mL (≈ 0.074 µM)
- MIC50 (Staphylococcus aureus [7]): 0.5 µg/mL (≈ 0.309 µM)
- MIC90 (Staphylococcus aureus [7]): 0.5 µg/mL (≈ 0.309 µM)
- Activity [8]: 100%
- MIC [9]: 0.015 µg/mL (≈ 0.00926 µM)
- MIC50 [9]: 0.015 µg/mL (≈ 0.00926 µM)
- MIC90 [9]: 0.03 µg/mL (≈ 0.0185 µM)
- MIC50 [10]: 0.03 µg/mL (≈ 0.0185 µM)
- MIC90 [10]: 0.12 µg/mL (≈ 0.074 µM)
- MIC [11]: 0.015 µg/mL (≈ 0.00926 µM)
- MIC50 [11]: 0.015 µg/mL (≈ 0.00926 µM)
- MIC90 [11]: 0.03 µg/mL (≈ 0.0185 µM)
- MIC50 (Staphylococcus aureus [12]): 1 µg/mL (≈ 0.617 µM)
- MIC90 (Staphylococcus aureus [12]): 2 µg/mL (≈ 1.23 µM)
- MIC [13]: 0.015 µg/mL (≈ 0.00926 µM)
- MIC50 [13]: 0.015 µg/mL (≈ 0.00926 µM)
- MIC90 [13]: 0.06 µg/mL (≈ 0.037 µM)
- MIC (Streptococcus mitis [14]): 0.006 µg/mL (≈ 0.0037 µM)
- MIC50 (Streptococcus mitis [14]): 0.25 µg/mL (≈ 0.154 µM)
- Activity (Staphylococcus [15]): 100%
- Activity (Staphylococcus aureus [24]): 96%
- Activity (Staphylococcus aureus [25]): 71%
- Activity [16]: 100%
- MIC (Staphylococcus aureus [17]): 0.12 µg/mL (≈ 0.074 µM)
- MIC50 (Staphylococcus aureus [17]): 0.12 µg/mL (≈ 0.074 µM)
- MIC90 (Staphylococcus aureus [17]): 0.25 µg/mL (≈ 0.154 µM)
- MIC50 (Staphylococcus [19]): 0.25 µg/mL (≈ 0.154 µM)
- MIC90 (Staphylococcus [19]): 0.5 µg/mL (≈ 0.309 µM)
- MIC50 (Staphylococcus aureus [20]): 0.25 µg/mL (≈ 0.154 µM)
- MIC90 (Staphylococcus aureus [20]): 0.25 µg/mL (≈ 0.154 µM)
- Activity [21]: 100%
- Activity (Staphylococcus aureus [22]): 100%

Compound: CC(=O)NC[C@H]1CN(c2ccc(N3CCOCC3)c(F)c2)C(=O)O1 [LINEZOLID]
- Activity [1]: 100%
- MIC50 (Streptococcus pneumoniae [3]): 1 µg/mL (≈ 2.96 µM)
- MIC90 (Streptococcus pneumoniae [3]): 2 µg/mL (≈ 5.93 µM)
- MIC (Listeria monocytogenes [5]): 2 µg/mL (≈ 5.93 µM)
- MIC50 (Listeria monocytogenes [5]): 2 µg/mL (≈ 5.93 µM)
- MIC90 (Listeria monocytogenes [5]): 2 µg/mL (≈ 5.93 µM)
- MIC50 (Corynebacterium sp. [6]): 0.06 µg/mL (≈ 0.178 µM)
- MIC90 (Corynebacterium sp. [6]): 0.12 µg/mL (≈ 0.356 µM)
- MIC (Staphylococcus aureus [7]): 1 µg/mL (≈ 2.96 µM)
- MIC50 (Staphylococcus aureus [7]): 1 µg/mL (≈ 2.96 µM)
- MIC90 (Staphylococcus aureus [7]): 2 µg/mL (≈ 5.93 µM)
- Activity [8]: 100%
- MIC50 [9]: 1 µg/mL (≈ 2.96 µM)
- MIC90 [9]: 1 µg/mL (≈ 2.96 µM)
- MIC [10]: 1 µg/mL (≈ 2.96 µM)
- MIC50 [10]: 1 µg/mL (≈ 2.96 µM)
- MIC90 [10]: 2 µg/mL (≈ 5.93 µM)
- MIC50 [11]: 2 µg/mL (≈ 5.93 µM)
- MIC90 [11]: 2 µg/mL (≈ 5.93 µM)
- MIC50 (Staphylococcus aureus [12]): 1 µg/mL (≈ 2.96 µM)
- MIC90 (Staphylococcus aureus [12]): 2 µg/mL (≈ 5.93 µM)
- MIC [13]: 1 µg/mL (≈ 2.96 µM)
- MIC50 [13]: 1 µg/mL (≈ 2.96 µM)
- MIC90 [13]: 2 µg/mL (≈ 5.93 µM)
- MIC50 (Streptococcus mitis [14]): 1 µg/mL (≈ 2.96 µM)
- Activity (Staphylococcus [15]): 100%
- Activity [16]: 100%
- MIC50 (Staphylococcus aureus [17]): 2 µg/mL (≈ 5.93 µM)
- MIC90 (Staphylococcus aureus [17]): 2 µg/mL (≈ 5.93 µM)
- Activity (Streptococcus pneumoniae [18]): 100%
- MIC50 (Staphylococcus [19]): 1 µg/mL (≈ 2.96 µM)
- MIC90 (Staphylococcus [19]): 2 µg/mL (≈ 5.93 µM)
- MIC50 (Staphylococcus aureus [20]): 2 µg/mL (≈ 5.93 µM)
- MIC90 (Staphylococcus aureus [20]): 2 µg/mL (≈ 5.93 µM)
- Activity [21]: 100%
- Activity (Staphylococcus aureus [22]): 100%
